Sampled rows, rich in hits. Any-hit rate of the full collection: about 0.84%.
Tn7 DDE FP: disrupts Tn7 cyclic peptide binding to fibrin D-Dimer-E complex; P02675; FP displacement of FITC-Tn7 peptide from fibrin DD(E); 0% = median of compound wells per plate; inhibition, % at 8.3 µM; actives 0.13% (n = 370,000); AID 720508;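 active = inhibition above the mean of compounds falling within the control limits plus 3 SD of them, cut at about 14% in these data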;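 also: 0% = plate median of compound wells and 100% = 10 µM Aha-Tn7 peptide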
Target sequence (P02675 whole entry, looked up): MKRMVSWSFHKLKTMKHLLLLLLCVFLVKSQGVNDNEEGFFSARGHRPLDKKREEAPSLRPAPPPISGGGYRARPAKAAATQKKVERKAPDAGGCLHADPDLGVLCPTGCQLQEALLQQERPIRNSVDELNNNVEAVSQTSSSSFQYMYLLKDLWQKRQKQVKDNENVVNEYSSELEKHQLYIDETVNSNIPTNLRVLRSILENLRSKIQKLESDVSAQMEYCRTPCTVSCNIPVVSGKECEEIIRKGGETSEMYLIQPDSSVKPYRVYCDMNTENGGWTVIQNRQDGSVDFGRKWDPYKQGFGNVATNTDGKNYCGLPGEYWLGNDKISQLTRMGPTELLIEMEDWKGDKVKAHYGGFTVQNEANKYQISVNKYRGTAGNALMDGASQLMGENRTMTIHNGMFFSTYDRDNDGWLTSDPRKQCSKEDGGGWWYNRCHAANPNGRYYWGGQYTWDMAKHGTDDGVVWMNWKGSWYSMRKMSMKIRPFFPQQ
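Assay system: Human fibrin DD(E) protein | Medium: Tris buffer with calcium and detergent, pH 7.8 | Reagent: 0.1 µM fluorescent Tn7 | Compound dosing: Single point at 8.3 µM | Times: 10 min preincubation, 3 h with tracer, room temperature | Detection: Fluorescence polarization of the labelled Tn7 tracer | Controls: Aha-Tn7 high control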
SKN-1 inh: C. elegans SKN-1 inhibition | C. elegans VP596 Pgst-4::GFP/RFP ratio, acrylamide-induced, 24 h | inhibition, % at 21.8 µM | actives 0.49% (n = 360,000);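 active = interference check ratio from 0.5 to 1.5 plus GFP to RFP signal ratio inhibition reaching or exceeding a fixed threshold, cut at about 30% in these data, passing the limit was not always enough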
MT1-MMP act inh: inhibitors of human MT1-MMP activation; actives 0.061% (n = 360,000); HT1080 RFP-PRO-GFP cells, GFP/RFP ratio fluorescence, overnight; percent of plate control window, DMSO zero; P50281; GFP/RFP ratio change, % at 20 µM; AID 651647;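 active = GFP/RFP ratio change of at least 30% with cell ATP level not reduced by more than half and red fluorescence within 50% of control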
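Test system: HT1080 RFP-PRO-GFP cells; Benchmarks: DMSO and RFP-L50D-GFP cell wells; Timing: cells overnight before dosing, compound overnight, 37 °C, 5% CO2; Compound: one 20 µM compound dose with 1% DMSO; Read-out: GFP/RFP fluorescence ratio.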
DDE Tn6 FP inh: inhibitors of Tn6 peptide binding to human fibrin DD(E); AID 720509; Fibrin DD(E) TRITC-Tn6 fluorescence polarization displacement; P02675; actives 0.21% (n = 370,000); inhibition, % at 8.3 µM;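 active = inhibition above a per-campaign cutoff: mean of compounds within control limits plus 3 SD, cut at about 15% in these data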;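 also: 0% = median of all compound wells on the plate and 100% = blocking peptide control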
* = called active by the depositor; . = no result shown.

SMILES | Tn7 DDE FP | SKN-1 inh | MT1-MMP act inh | DDE Tn6 FP inh
O=S(=O)(Nc1nc2ccccc2nc1NCc1ccco1)c1ccc(Cl)cc1 | 6.6 | 6.4 | -4.3 | 0.9
Cc1[nH]n(-c2cccc3ccccc23)c(=O)c1C=Nc1ccc2[nH]c(=O)[nH]c2c1 | 0.2 | 41.1* | 5.4 | -8.4
O=[N+]([O-])c1ccc(-c2cnc3ccccc3n2)cc1 | 3.5 | 32.4 | 2.1 | 5.6
O=C(O)C1=C2C(=O)Nc3cccc(c32)C2(C1)C(=O)Nc1ccccc12 (stereo not given) | 5.3 | 35.7* | 1.3 | -7.1
O=C(NCc1nc2ccccc2[nH]1)C1=C[C@H](C2CCCCC2)C[C@H](OCc2ccc(CO)cc2)O1 | 2.1 | 38.7* | -8.2 | -8.6
COc1ccc(C(=O)/C=C(\Nc2ccc(F)cc2)c2ccc(OC)cc2OC)c(OC)c1 | 8.5 | . | . | -11.1
CC(=O)CSc1nc2ccccc2s1 | 0.2 | 34.2* | 0.1 | 0.1
O=[N+]([O-])c1ccc(Nc2nccc(Cl)n2)cc1 | 1.1 | 44.5* | -2.1 | -9.8
Cc1c(C(=O)NC(=S)Nc2ccc(N3CCOCC3)cc2)cccc1[N+](=O)[O-] | 6.1 | 11.6 | 5.5 | 1.1
Nc1[nH]c(C(=O)c2ccc(Cl)cc2)c(-c2ccc(Br)cc2)c1C(=O)c1c[nH]c2ccc(F)cc12 | 0.5 | . | . | 0.9
c1ccc(SCc2cc(-c3ccccc3)no2)cc1 | -4.4 | 54.8* | -4.4 | 7.0
c1ccc(-c2ccc(-c3nc(-c4cccnc4)no3)cc2)cc1 | -4.6 | 43.1* | -6.5 | -4.9
COC(=O)c1ccc(OCC(O)CNC2CCCC2)cc1 (stereo not given) | 0.2 | 5.7 | -3.4 | -8.1
O=S1(=O)CC(NCc2ccccc2)C(Nc2ccccc2)C1 (stereo not given) | 2.0 | 4.3 | 4.4 | -1.0
COc1ccc(S(=O)(=O)N[C@H](C(=O)O)C(C)C)cc1 | -1.2 | -22.2 | 0.3 | -0.6
CCCNC(=O)C[C@H]1CC[C@H]2[C@@H](COc3ccc(NC(=O)Nc4ccccc4)cc3C(=O)N2C)O1 | -0.2 | . | . | 7.0
CC(C)CC(=O)Nc1ccc(Nc2ccccc2)cc1 | 6.2 | 35.0* | 3.5 | -1.0
CCOC(=O)Cc1nnc(Nc2ccc(C(=O)NC)cc2)c2ccccc12 | 1.5 | -6.9 | 1.2 | 6.1
COC(=O)c1ccc(C#Cc2ccccc2)o1 | 6.4 | 37.1* | 0.9 | 9.2
O=[N+]([O-])c1cccc2ccc(/C=C/c3ccc(C(F)(F)F)cc3)nc12 | 0.1 | 12.2 | -1.2 | -0.2
CCOC(=O)[C@]12CCCCC/C=C\1N(Cc1ccc(OC)cc1)C(=O)[C@H]2CC(=O)NCC12CC3CC(CC(C3)C1)C2 | 0.4 | . | . | -3.4
S=C(Nc1ccccn1)c1ccccn1 | -2.5 | 39.4* | 5.2 | 7.1
COc1cccc(CO[C@H]2C=C[C@@H](c3ccccc3)O[C@@H]2CO)c1 | 1.9 | . | . | 9.4
O=S1(=O)c2ccc(N3CCSCC3)cc2Oc2ccccc2CN1Cc1cn(Cc2ccc(F)cc2)nn1 | 3.4 | . | . | 1.9
CSc1ccc(C2Nc3ccccc3-c3cc(C)nn32)cc1 (stereo not given) | 2.4 | 43.8* | 5.5 | 2.6
SMILES | Tn7 DDE FP | SKN-1 inh | MT1-MMP act inh | DDE Tn6 FP inh
Cc1cc(C(=O)N/N=C(\CCC(=O)O)c2cccs2)c2ccccc2n1 | -0.7 | 3.3 | -0.7 | -2.7
COc1ccc(OCC(O)CNC(C)c2ccccc2)cc1 (stereo not given) | -3.8 | -5.7 | 1.5 | -5.0
O=C(Nc1ccc(Oc2ccccc2)cc1)C1CC1 | -2.7 | -6.1 | 1.0 | 8.9
CC(C)CC(=O)Nc1ccc(Oc2ccc(NC(=O)CC(C)C)cc2)cc1 | 3.0 | -15.2 | 4.6 | 1.4
CCC(OC(=O)C1=Cc2ccccc2OC1)C(=O)NC1CCCC1 (stereo not given) | -4.2 | 11.3 | -8.0 | 1.8
CCCCn1nc(C(=O)NCC2COc3ccccc3O2)c2ccccc2c1=O (stereo not given) | 3.2 | -1.7 | 5.4 | -3.3
O=C1CC(NNC(=O)c2ccc(Br)cc2)C(=O)N1 (stereo not given) | 3.7 | 42.8* | 2.5 | 4.8
COc1ccc(N2CCN(C(=O)C3CCN(S(=O)(=O)c4ccccc4)CC3)CC2)cc1 | -4.9 | 2.9 | 0.6 | 4.1
CCOc1ccc(-c2nnc(-c3ccccc3)o2)cc1 | 6.8 | 37.5* | -1.1 | 5.0
O=C(Oc1cncc(Cl)c1)c1ccco1 | -5.4 | 39.2* | -5.4 | 0.4
Cc1ccc(NC(=O)COC(=O)C2CC(=O)N(Cc3ccccc3)C2)cc1S(=O)(=O)N(C)C (stereo not given) | -3.6 | -0.7 | -2.7 | -4.9
CCOC(=O)N1CCN(C(=O)c2cnn3c(C(F)F)cc(-c4ccc(C)cc4)nc23)CC1 | -1.8 | -1.4 | 1.2 | -4.5
O=C(/C=C/c1ccc(Cl)cc1Cl)Nc1ccc(CN2CCOCC2)cc1 | 0.6 | 46.7* | -0.8 | 0.8
COc1ccc(C(=O)NCCC2=CCCCC2)cc1[N+](=O)[O-] | 6.0 | 2.9 | -1.2 | -2.8
COC(=O)c1c(NC(=O)CN2CCN(Cc3ccc4c(c3)OCO4)CC2)sc(C)c1C | 0.7 | 36.3* | 3.3 | -1.3
Brc1ccc(-n2cnc(-c3ccccc3)c2)cc1 | 1.0 | 39.8* | 1.6 | 1.9
COc1ccc(C(=O)Nc2cccc(OC(=O)c3ccc(C)c(C)c3)c2)cc1 | -4.1 | 41.7* | 0.2 | -9.4
CCN1CCN(c2ncnc3c2c(-c2ccccc2)cn3-c2ccc(F)cc2)CC1 | -2.2 | 51.6* | -7.4 | -3.1
O=C(NNC(=O)c1ccccc1-n1cccc1)c1cccnc1 | 3.3 | 4.7 | -2.7 | 3.2
CNC(=O)Nc1ccc2snnc2c1 | 1.4 | -5.4 | -2.2 | 4.9
Cn1c(CN2CCCCC2)nc2cc(NC(=O)c3ccccc3Cl)ccc21 | -2.7 | -8.3 | 6.1 | -6.0
Clc1ccc(OCCCCCN2CCOCC2)cc1 | 1.3 | 39.5* | -0.7 | -6.3
COc1ccc(NC(=O)c2ccc3c(c2)OCO3)cc1Cl | -5.4 | 40.5* | 1.7 | -4.0
CCOC(=O)C1=C(COC(=O)c2ccc(Cl)cc2[N+](=O)[O-])NC(=O)NC1C (stereo not given) | -2.9 | 34.3* | -3.2 | -5.2
O=C(COC(=O)c1cccc(S(=O)(=O)N2CCOCC2)c1)Nc1ncc(C(F)(F)F)cc1Cl | -12.0 | 41.9* | 0.4 | 1.8
CCCS(=O)(=O)NC(=O)C1(C)CCN(C(=O)c2ccccc2Br)C1 (stereo not given) | . | -1.3 | 2.0 | .
OC(CNC1CCCC1)COc1ccc(-c2ccccc2)cc1 (stereo not given) | 9.5 | 43.4* | -2.8 | 0.2
CC(C)CC1C(=O)N(Cc2cn(CCC3OCCO3)nn2)CCS(=O)(=O)N1Cc1ccc(-c2cccc(N(C)C)c2)cc1 (stereo not given) | 7.7 | -16.7 | -0.5 | -2.7

Assay outcomes as filed in PubChem.
